According to ChEMBL document CHEMBL3351780, “Novel hybrids of metronidazole and quinolones: synthesis, bioactive evaluation, cytotoxicity, preliminary antimicrobial mechanism and effect of metal ions on their transportation by human serum albumin” (Eur J Med Chem, 2014):
Values after ≈ are worked out from the molar mass of the structure shown.

Legend:
[1] = Cytotoxicity against human LO2 cells assessed as inhibition of cell viability at 32 ug/ml after 24 hrs by MTT assay; format: cell-based, L02; details: read-out: INH
Outline: (§1)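 LO2 hepatocytes were plated and left to attach for 24 h. DMSO stocks were diluted in medium and added, and cells were cultured for 24 h at 37 °C in humidified 5% CO2. MTT absorbance read at 490 nm. Three parallels. Inhibition computed as percent reduction of viable cells against drug-free control.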

Escherichia coli = experiment: Antibacterial activity against Escherichia coli DH52 by two-fold serial dilution method; format: functional
Outline: (§2)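 Standard two-fold serial dilution in 96-well microtest plates following NCCLS. Top dilutions printed as 32, 16, 8, 4, 2, 1, 0.5 ug/mL. Wells inoculated and held at 37 °C for 24 h. Growth judged visually and by spectrophotometer, in triplicate. MIC is the lowest concentration giving complete growth inhibition.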

Albumin [2] = target: T1, Albumin (Homo sapiens, UniProt P02768); experiment: Drug transport index, ratio of Kb to K0 for human serum albumin by fluorescence spectrophotometry in presence of Ca2+; format: ADME
T1 sequence (P02768 whole entry): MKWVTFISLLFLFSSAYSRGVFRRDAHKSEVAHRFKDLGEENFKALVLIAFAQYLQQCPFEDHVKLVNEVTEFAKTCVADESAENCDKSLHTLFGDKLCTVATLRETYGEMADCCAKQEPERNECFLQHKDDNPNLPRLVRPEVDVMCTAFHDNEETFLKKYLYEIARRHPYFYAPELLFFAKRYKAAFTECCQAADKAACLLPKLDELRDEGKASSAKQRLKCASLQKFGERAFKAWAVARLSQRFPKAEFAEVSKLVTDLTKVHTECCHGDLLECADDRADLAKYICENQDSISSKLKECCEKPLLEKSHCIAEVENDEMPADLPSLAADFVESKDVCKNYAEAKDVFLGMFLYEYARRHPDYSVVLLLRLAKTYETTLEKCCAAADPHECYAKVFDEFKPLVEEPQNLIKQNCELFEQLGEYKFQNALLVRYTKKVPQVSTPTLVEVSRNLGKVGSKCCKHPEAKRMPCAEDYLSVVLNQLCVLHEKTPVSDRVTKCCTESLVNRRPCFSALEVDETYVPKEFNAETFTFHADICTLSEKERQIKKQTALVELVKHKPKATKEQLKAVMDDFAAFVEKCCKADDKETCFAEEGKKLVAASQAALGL
Outline: (§3)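 HSA in Tris-HCl (0.05 M Tris, 0.15 M NaCl, pH 7.4) with compound, in the presence of CaCl2, KCl, MgCl2 or NiCl2. Fluorescence was excited at 295 nm and emission recorded from 300 to 450 nm at 298 K, with 2.5 nm slits. Binding constants with the metal ion (Kb) and without it (K0) were expressed as Kb/K0.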

Staphylococcus aureus [3] = experiment: Antibacterial activity against methicillin-resistant Staphylococcus aureus N315 by two-fold serial dilution method; format: functional
Outline: (§4)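 MIC read as the lowest concentration giving complete growth inhibition. Two-fold serial dilutions were made in 96-well plates following NCCLS, giving a series down to 0.5 µg/mL (…32, 16, 8, 4, 2, 1, 0.5). Plates were inoculated and incubated at 37 °C for 24 h. A DMSO-with-inoculum control without drug was included. Growth was monitored visually and spectrophotometrically, in triplicate.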

[4] = Aqueous solubility of the compound by UV-spectrophotometry; format: physicochemical
Micrococcus luteus = experiment: Antibacterial activity against Micrococcus luteus by two-fold serial dilution method; format: functional; outline: as §2
[5] = Antibacterial activity against Eberthella typhosa by two-fold serial dilution method; format: functional; outline: as §4
Staphylococcus aureus [6] = experiment: Antibacterial activity against Staphylococcus aureus ATCC 25923 by two-fold serial dilution method; format: functional; outline: as §2
[7] = Cytotoxicity against human LO2 cells assessed as inhibition of cell viability at 8 ug/ml after 24 hrs by MTT assay; format: cell-based, L02; details: read-out: INH; outline: as §1
[8] = Cytotoxicity against human A549 cells assessed as cell viability at 256 ug/ml after 24 hrs by CCK-8 assay; format: cell-based; details: read-out: Activity
Outline: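 A549 cells were plated and allowed to attach for 24 h, then medium with the compound was added. The compound came from DMSO stocks diluted in medium to 8, 16, 32, 64, 128 and 256 µg/mL. Cells were kept at 37 °C in 5% CO2. Viability was read by CCK-8 absorbance at 450 nm against a drug-free control, three replicates.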

Albumin [9] = target: T1, Albumin; experiment: Drug transport index, ratio of Kb to K0 for human serum albumin by fluorescence spectrophotometry in presence of […]; format: ADME; outline: as §3
Bacillus spizizenii = experiment: Antibacterial activity against Bacillus subtilis ATCC 6633 by two-fold serial dilution method; format: functional; outline: as §2
Albumin [10] = target: T1, Albumin; experiment: Binding affinity to human serum albumin by fluorescence spectrophotometry in presence of Ni2+; format: ADME; details: isolated protein
Outline: (§5)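 HSA-compound fluorescence measured in Tris-HCl (0.05 M Tris, 0.15 M NaCl, pH 7.4) with added metal chloride (CaCl2, KCl, MgCl2 or NiCl2). Excitation 295 nm, emission 300-450 nm, 298 K, 2.5 nm slits. The metal-ion effect is expressed as the ratio Kb/K0.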

Shigella dysenteriae = experiment: Antibacterial activity against Shigella dysenteriae by two-fold serial dilution method; format: functional; outline: as §4
Streptococcus pneumoniae = experiment: Antibacterial activity against Streptococcus pneumoniae by two-fold serial dilution method; format: functional; outline: as §2
Albumin [11] = target: T1, Albumin; experiment: Binding affinity to human serum albumin by fluorescence spectrophotometry in presence of K+; format: ADME; details: isolated protein; outline: as §5
Albumin [12] = target: T1, Albumin; experiment: Binding affinity to human serum albumin by fluorescence spectrophotometry; format: ADME; details: isolated protein
Outline: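 HSA dissolved in Tris-HCl buffer (0.05 M Tris, 0.15 M NaCl, pH 7.4). Fluorescence emission scanned 300-450 nm at 298 K with excitation at 295 nm, 2.5 nm slits and 1.0 cm quartz cells.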

[13] = Cytotoxicity against human LO2 cells assessed as inhibition of cell viability at 16 ug/ml after 24 hrs by MTT assay; format: cell-based, L02; details: read-out: INH; outline: as §1
Cyberlindnera jadinii = experiment: Antifungal activity against Candida utilis after 24 hrs by microbroth dilution method; format: functional; details: Williopsis jadinii
Outline: (§6)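 Spore suspension prepared in sterile distilled water from one-day-old cultures on Sabouraud agar, final 1-5 x 10^3 spores/mL. Compounds were serially diluted in RPMI 1640 to give eleven dilutions. Incubation at 35 °C for 24 h. Growth read visually and spectrophotometrically, in triplicate. MIC is the lowest concentration with complete inhibition.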

Albumin [14] = target: T1, Albumin; experiment: Binding affinity to human serum albumin by fluorescence spectrophotometry in presence of Mg2+; format: ADME; details: isolated protein; outline: as §5
Pichia norvegensis = experiment: Antifungal activity against Candida mycoderma after 24 hrs by microbroth dilution method; format: functional
Calf thymus DNA = experiment: Binding affinity to calf thymus DNA by UV-vis spectroscopy; format: nucleic-acid assay; details: Bos taurus
Outline: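 Calf thymus DNA held at a fixed concentration and titrated with increasing amounts of the compound. UV-vis absorption spectra were recorded at room temperature in 1.0 cm quartz cells, following the DNA band at 260 nm.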

Saccharomyces cerevisiae = experiment: Antifungal activity against Saccharomyces cerevisiae after 24 hrs by microbroth dilution method; format: functional; outline: as §6
Albumin [15] = target: T1, Albumin; experiment: Drug transport index, ratio of Kb to K0 for human serum albumin by fluorescence spectrophotometry in presence of Mg2+; format: ADME; outline: as §3
Albumin [16] = target: T1, Albumin; experiment: Drug transport index, ratio of Kb to K0 for human serum albumin by fluorescence spectrophotometry in presence of Ni2+; format: ADME; outline: as §3
[17] = Cytotoxicity against human LO2 cells assessed as inhibition of cell viability at 128 ug/ml after 24 hrs by MTT assay; format: cell-based, L02; details: read-out: INH
Outline: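 Human hepatocyte LO2 cells were plated, attached for 24 h, then exposed to the compound diluted in medium from DMSO stock, at 37 °C in 5% CO2. Viability was read by MTT at 490 nm. Inhibition was calculated as the percent reduction of viable cells versus a drug-free control, mean of three parallels.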

[18] = Octanol-water partition co-efficient, log P of the compound by shake flask method; format: physicochemical
[19] = Cytotoxicity against human LO2 cells assessed as inhibition of cell viability at 64 ug/ml after 24 hrs by MTT assay; format: cell-based, L02; details: read-out: INH; outline: as §1
Pseudomonas aeruginosa = experiment: Antibacterial activity against Pseudomonas aeruginosa by two-fold serial dilution method; format: functional; outline: as §2
Albumin [20] = target: T1, Albumin; experiment: Binding affinity to human serum albumin by fluorescence spectrophotometry in presence of Ca2+; format: ADME; details: isolated protein; outline: as §5
[21] = Dissociation constant, pKa of the compound by UV-spectroscopy; format: physicochemical
Outline: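 DMSO stock at 4.0 × 10^-3 mol/L added to 2 mL of buffer, then shaken 10 min at room temperature. Buffers were acetate (pH 4.0–5.0), MES (5.5–6.5), HEPES (7.0–8.0) and CHES (8.5–9.4), each from 500 mM stocks. Scans ran 210–400 nm and were normalized. Absolute differences from the acid spectrum were summed at 244 and 308 nm, plotted against pH and fitted to obtain pKa.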

Candida albicans = experiment: Antifungal activity against Candida albicans ATCC 76615 after 24 hrs by microbroth dilution method; format: functional; details: ATCC 76615, 24 h; outline: as §6
Aspergillus flavus = experiment: Antifungal activity against Aspergillus flavus ATCC 96918 after 24 hrs by microbroth dilution method

Cc1ncc([N+](=O)[O-])n1CC(O)Cn1cc(C(=O)O)c(=O)c2ccc(C(F)(F)F)cc21 (centres undefined)
cytotoxicity at 24 h, 32 ug/ml [1]: 10.3% | MIC (Escherichia coli): 0.5 µg/mL (≈ 1.14 µM) | Ratio (Albumin [2]): 1.43 | MIC (Staphylococcus aureus [3]): 1 µg/mL (≈ 2.27 µM) | solubility [4]: 790 µg/mL (≈ 1790 µM) | MIC (Micrococcus luteus): 1 µg/mL (≈ 2.27 µM) | MIC [5]: 8 µg/mL (≈ 18.2 µM) | MIC (Staphylococcus aureus [6]): 4 µg/mL (≈ 9.08 µM) | cytotoxicity at 24 h, 8 ug/ml [7]: 3.6% | viability at 24 h, 256 ug/ml [8]: > 83% | Ratio (Albumin [9]): 1.51 | MIC (Bacillus spizizenii): 4 µg/mL (≈ 9.08 µM) | Kb (Albumin [10]): 5.07 ×10⁴ L/mol | MIC (Shigella dysenteriae): 0.5 µg/mL (≈ 1.14 µM) | MIC (Streptococcus pneumoniae): 4 µg/mL (≈ 9.08 µM) | Kb (Albumin [11]): 3.42 ×10⁴ L/mol | Kb (Albumin [12]): 5.15 ×10⁴ L/mol | cytotoxicity at 24 h, 16 ug/ml [13]: 6.7% | MIC (Cyberlindnera jadinii): 512 µg/mL (≈ 1160 µM) | Kb (Albumin [14]): 5.63 ×10⁴ L/mol | MIC (Pichia norvegensis): 64 µg/mL (≈ 145 µM) | Activity (Calf thymus DNA): Dose-dependent effect | MIC (Saccharomyces cerevisiae): 64 µg/mL (≈ 145 µM) | Ratio (Albumin [15]): 0.91 | Ratio (Albumin [16]): 1.02 | cytotoxicity at 24 h, 128 ug/ml [17]: 17.5% | logP [18]: -0.25 | cytotoxicity at 24 h, 64 ug/ml [19]: 15.2% | MIC (Pseudomonas aeruginosa): 4 µg/mL (≈ 9.08 µM) | Kb (Albumin [20]): 3.61 ×10⁴ L/mol | pKa [21]: 5.6 | MIC (Candida albicans): 64 µg/mL (≈ 145 µM)

CCOC(=O)c1cn(CC2CO2)c2c(Cl)cc(Cl)cc2c1=O (racemic)
MIC [5]: 2 µg/mL (≈ 5.84 µM) | MIC (Bacillus spizizenii): 2 µg/mL (≈ 5.84 µM) | MIC (Cyberlindnera jadinii): 512 µg/mL (≈ 1500 µM) | MIC (Pichia norvegensis): 1 µg/mL (≈ 2.92 µM) | MIC (Aspergillus flavus): 512 µg/mL (≈ 1500 µM)

COc1ccc2c(c1)c(=O)c(C(=O)O)cn2CC(O)Cn1c([N+](=O)[O-])cnc1C (centres undefined)
MIC (Escherichia coli): 64 µg/mL (≈ 159 µM) | MIC (Staphylococcus aureus [3]): 8 µg/mL (≈ 19.9 µM) | solubility [4]: 400 µg/mL (≈ 994 µM) | MIC (Micrococcus luteus): 512 µg/mL (≈ 1270 µM) | MIC [5]: 8 µg/mL (≈ 19.9 µM) | MIC (Staphylococcus aureus [6]): 32 µg/mL (≈ 79.5 µM) | MIC (Bacillus spizizenii): 32 µg/mL (≈ 79.5 µM) | MIC (Shigella dysenteriae): 32 µg/mL (≈ 79.5 µM) | MIC (Streptococcus pneumoniae): 64 µg/mL (≈ 159 µM) | MIC (Cyberlindnera jadinii): 128 µg/mL (≈ 318 µM) | MIC (Pichia norvegensis): 512 µg/mL (≈ 1270 µM) | MIC (Saccharomyces cerevisiae): 256 µg/mL (≈ 636 µM) | logP [18]: -0.24 | MIC (Pseudomonas aeruginosa): 512 µg/mL (≈ 1270 µM) | pKa [21]: 5.72 | MIC (Candida albicans): 128 µg/mL (≈ 318 µM)

Cc1ncc([N+](=O)[O-])n1CC(O)Cn1cc(C(=O)O)c(=O)c2cc(F)c(Cl)cc21 (centres undefined)
MIC (Escherichia coli): 2 µg/mL (≈ 4.71 µM) | MIC (Staphylococcus aureus [3]): 4 µg/mL (≈ 9.42 µM) | solubility [4]: 430 µg/mL (≈ 1010 µM) | MIC (Micrococcus luteus): 64 µg/mL (≈ 151 µM) | MIC [5]: 128 µg/mL (≈ 301 µM) | MIC (Staphylococcus aureus [6]): 32 µg/mL (≈ 75.3 µM) | MIC (Bacillus spizizenii): 8 µg/mL (≈ 18.8 µM) | MIC (Shigella dysenteriae): 16 µg/mL (≈ 37.7 µM) | MIC (Streptococcus pneumoniae): 8 µg/mL (≈ 18.8 µM) | MIC (Cyberlindnera jadinii): 512 µg/mL (≈ 1210 µM) | MIC (Pichia norvegensis): 256 µg/mL (≈ 603 µM) | MIC (Saccharomyces cerevisiae): 128 µg/mL (≈ 301 µM) | logP [18]: 0.18 | MIC (Pseudomonas aeruginosa): 16 µg/mL (≈ 37.7 µM) | pKa [21]: 5.14 | MIC (Candida albicans): 64 µg/mL (≈ 151 µM)
